Legend:
Format in all cases: functional
A549 = assay: Antitumor activity against human A549 cells at 10 uM after 48 hrs by sulforhodamine B assay relative to control; settings: A549, 48 h, values are per cent of control
Summary of the method: (§1)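 Single-dose screen in a 55-line panel. Cells in RPMI-1640 with 5% FBS and 2 mM glutamine were preincubated for 24 h, then exposed to compound (DMSO stock diluted in medium) for 48 h at 37 °C with 5% CO2. Cells were fixed with cold TCA, stained with 0.4% SRB in 1% acetic acid, and dye was solubilized in 10 mM Tris base and read at 515 nm. Growth is given as percent of untreated control.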

EKVX = assay: Antitumor activity against human EKVX cells at 10 uM after 48 hrs by sulforhodamine B assay relative to control; settings: values are per cent of control; summary of the method: as §1
NCI-H226 = assay: Antitumor activity against human NCI-H226 cells at 10 uM after 48 hrs by sulforhodamine B assay relative to control; settings: NCI-H226, 48 h, values are per cent of control
Summary of the method: (§2)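 NCI panel lines were grown in RPMI-1640 with 5% FBS and 2 mM L-glutamine and seeded at 5000–40,000 cells/well according to doubling time. After 24 h at 37 °C, 5% CO2, one dose from a DMSO stock was added for 48 h. Cells were TCA-fixed (10% final adherent, 16% suspension), SRB-stained and read at 515 nm. Percent growth is relative to untreated control.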

NCI-H322M = assay: Antitumor activity against human NCI-H322M cells at 10 uM after 48 hrs by sulforhodamine B assay relative to control; settings: values are per cent of control; summary of the method: as §2
COLO 205 = assay: Antitumor activity against human COLO205 cells at 10 uM after 48 hrs by sulforhodamine B assay relative to control; settings: COLO 205, 48 h, values are per cent of control; summary of the method: as §1
HT-29 = assay: Antitumor activity against human HT-29 cells at 10 uM after 48 hrs by sulforhodamine B assay relative to control; settings: HT-29, 48 h, values are per cent of control; summary of the method: as §1
SW-620 = assay: Antitumor activity against human SW620 cells at 10 uM after 48 hrs by sulforhodamine B assay relative to control; settings: SW-620, 48 h, values are per cent of control
Summary of the method: (§3)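 NCI panel line grown in RPMI-1640 with 5% FBS and 2 mM L-glutamine, plated at 5000–40,000 cells/well, 24 h preincubation. Single final 10 µM from DMSO stock, 48 h at 37 °C, 5% CO2. TCA fixation (10% adherent, 16% suspension), SRB stain, absorbance 515 nm. Percent growth relative to untreated control.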

SF-268 = assay: Antitumor activity against human SF268 cells at 10 uM after 48 hrs by sulforhodamine B assay relative to control; settings: SF-268, 48 h, values are per cent of control; summary of the method: as §2
SF-295 = assay: Antitumor activity against human SF295 cells at 10 uM after 48 hrs by sulforhodamine B assay relative to control; settings: SF-295, 48 h, values are per cent of control; summary of the method: as §2
SF-539 = assay: Antitumor activity against human SF539 cells at 10 uM after 48 hrs by sulforhodamine B assay relative to control; settings: SF-539, 48 h, values are per cent of control; summary of the method: as §2
SNB-19 = assay: Antitumor activity against human SNB19 cells at 10 uM after 48 hrs by sulforhodamine B assay relative to control; settings: SNB-19, 48 h, values are per cent of control; summary of the method: as §2
U-251 = assay: Antitumor activity against human U251 cells at 10 uM after 48 hrs by sulforhodamine B assay relative to control; settings: U-251, 48 h, values are per cent of control; summary of the method: as §3
LOX IMVI = assay: Antitumor activity against human LOXIMVI cells at 10 uM after 48 hrs by sulforhodamine B assay relative to control; settings: values are per cent of control; summary of the method: as §1
Malme-3M = assay: Antitumor activity against human MALME-3M cells at 10 uM after 48 hrs by sulforhodamine B assay relative to control; settings: values are per cent of control; summary of the method: as §1
MDA-MB-435 = assay: Antitumor activity against human MDA-MB-435 cells at 10 uM after 48 hrs by sulforhodamine B assay relative to control; settings: MDA-MB-435, 48 h, values are per cent of control; summary of the method: as §1
SK-MEL-28 = assay: Antitumor activity against human SK-MEL-28 cells at 10 uM after 48 hrs by sulforhodamine B assay relative to control; settings: SK-MEL-28, 48 h, values are per cent of control; summary of the method: as §2
SK-MEL-5 = assay: Antitumor activity against human SK-MEL-5 cells at 10 uM after 48 hrs by sulforhodamine B assay relative to control; settings: SK-MEL-5, 48 h, values are per cent of control; summary of the method: as §2
UACC-62 = assay: Antitumor activity against human UACC62 cells at 10 uM after 48 hrs by sulforhodamine B assay relative to control; settings: UACC-62, 48 h, values are per cent of control; summary of the method: as §3
IGROV-1 = assay: Antitumor activity against human IGROV1 cells at 10 uM after 48 hrs by sulforhodamine B assay relative to control; settings: IGROV-1, 48 h, values are per cent of control; summary of the method: as §1
OVCAR-4 = assay: Antitumor activity against human OVCAR4 cells at 10 uM after 48 hrs by sulforhodamine B assay relative to control; settings: OVCAR-4, 48 h, values are per cent of control; summary of the method: as §2
OVCAR-5 = assay: Antitumor activity against human OVCAR5 cells at 10 uM after 48 hrs by sulforhodamine B assay relative to control; settings: OVCAR-5, 48 h, values are per cent of control; summary of the method: as §2
SK-OV-3 = assay: Antitumor activity against human SKOV3 cells at 10 uM after 48 hrs by sulforhodamine B assay relative to control; settings: SK-OV-3, 48 h, values are per cent of control; summary of the method: as §2
A498 = assay: Antitumor activity against human A498 cells at 10 uM after 48 hrs by sulforhodamine B assay relative to control; settings: A498, 48 h, values are per cent of control; summary of the method: as §1
UO-31 = assay: Antitumor activity against human UO31 cells at 10 uM after 48 hrs by sulforhodamine B assay relative to control; settings: UO-31, 48 h, values are per cent of control; summary of the method: as §3
PC-3 = assay: Antitumor activity against human PC3 cells at 10 uM after 48 hrs by sulforhodamine B assay relative to control; settings: PC-3, 48 h, values are per cent of control; summary of the method: as §2
DU-145 = assay: Antitumor activity against human DU145 cells at 10 uM after 48 hrs by sulforhodamine B assay relative to control; settings: DU-145, 48 h, values are per cent of control; summary of the method: as §1
MDA-MB-231 = assay: Antitumor activity against human MDA-MB-231 cells at 10 uM after 48 hrs by sulforhodamine B assay relative to control; settings: MDA-MB-231, 48 h, values are per cent of control; summary of the method: as §1
[1] = Antitumor activity against human Hs 578T cells at 10 uM after 48 hrs by sulforhodamine B assay relative to control; settings: values are per cent of control; summary of the method: as §1
BT-549 = assay: Antitumor activity against human BT549 cells at 10 uM after 48 hrs by sulforhodamine B assay relative to control; settings: BT-549, 48 h, values are per cent of control; summary of the method: as §1
T47D = assay: Antitumor activity against human T47D cells at 10 uM after 48 hrs by sulforhodamine B assay relative to control; settings: values are per cent of control; summary of the method: as §3

| SMILES | growth, % of control at 10 µM (A549) | growth, % of control at 10 µM (EKVX) | growth, % of control at 10 µM (NCI-H226) | growth, % of control at 10 µM (NCI-H322M) | growth, % of control at 10 µM (COLO 205) | growth, % of control at 10 µM (HT-29) | growth, % of control at 10 µM (SW-620) | growth, % of control at 10 µM (SF-268) | growth, % of control at 10 µM (SF-295) | growth, % of control at 10 µM (SF-539) | growth, % of control at 10 µM (SNB-19) | growth, % of control at 10 µM (U-251) | growth, % of control at 10 µM (LOX IMVI) | growth, % of control at 10 µM (Malme-3M) | growth, % of control at 10 µM (MDA-MB-435) | growth, % of control at 10 µM (SK-MEL-28) | growth, % of control at 10 µM (SK-MEL-5) | growth, % of control at 10 µM (UACC-62) | growth, % of control at 10 µM (IGROV-1) | growth, % of control at 10 µM (OVCAR-4) | other results |
| --- | --- | --- | --- | --- | --- | --- | --- | --- | --- | --- | --- | --- | --- | --- | --- | --- | --- | --- | --- | --- | --- |
| COc1ccc(NC(=O)Nc2ccccc2OCCCOc2ccccc2NC(=O)Nc2ccc(OC)cc2)cc1 | -80% | 2.2% | 87.1% | 82.4% | 18.6% | 54.9% | 0.7% | 50.7% | 49% | -29.6% | 47.6% | -50.9% | 23.7% | 55.1% | 41.6% | 45.7% | 48.7% | 3.9% | 4.9% | -67.2% | growth, % of control at 10 µM (OVCAR-5): 46%; growth, % of control at 10 µM (SK-OV-3): 7.9%; growth, % of control at 10 µM (A498): -9.3%; growth, % of control at 10 µM (UO-31): -20.7%; growth, % of control at 10 µM (PC-3): -36.5%; growth, % of control at 10 µM (DU-145): 39.4%; growth, % of control at 10 µM (MDA-MB-231): 34%; growth, % of control at 10 µM [1]: 46.4%; growth, % of control at 10 µM (BT-549): 81.2%; growth, % of control at 10 µM (T47D): 9.2% |
| O=C(Nc1ccc(Cl)cc1)Nc1ccc(OCCCOc2ccc(NC(=O)Nc3ccc(Cl)cc3)cc2)cc1 | 107% | 95% | 123% | 102% | 166% | 114% | 104% | 125% | 97.3% | 91.8% | 108% | 103% | 98.1% | 101% | 110% | 111% | > 100% | 98.9% | 85.1% | 110% | growth, % of control at 10 µM (OVCAR-5): 94.6%; growth, % of control at 10 µM (SK-OV-3): 122%; growth, % of control at 10 µM (A498): 107%; growth, % of control at 10 µM (UO-31): 68.8%; growth, % of control at 10 µM (PC-3): 93%; growth, % of control at 10 µM (DU-145): 121%; growth, % of control at 10 µM (MDA-MB-231): 111%; growth, % of control at 10 µM [1]: 85.4%; growth, % of control at 10 µM (BT-549): 102%; growth, % of control at 10 µM (T47D): 106% |
| COc1ccc(NC(=O)Nc2ccc(OCCCOc3ccc(NC(=O)Nc4ccc(OC)cc4)cc3)cc2)cc1 | 111% | 86.7% | 121% | 90.2% | 124% | 107% | 118% | 103% | 71.7% | 86.7% | 94.5% | 89.8% | 99.3% | 93.3% | 109% | 204% | 99.5% | 109% | 90.2% | 109% | growth, % of control at 10 µM (OVCAR-5): 88.4%; growth, % of control at 10 µM (SK-OV-3): 88.4%; growth, % of control at 10 µM (A498): 144%; growth, % of control at 10 µM (UO-31): 71.4%; growth, % of control at 10 µM (PC-3): 108%; growth, % of control at 10 µM (DU-145): 107%; growth, % of control at 10 µM (MDA-MB-231): 93.3%; growth, % of control at 10 µM [1]: 88.2%; growth, % of control at 10 µM (BT-549): 88.1%; growth, % of control at 10 µM (T47D): 83.6% |

Reference: ChEMBL document CHEMBL1287652, “QSAR modeling, synthesis and bioassay of diverse leukemia RPMI-8226 cell line active agents” (2010)
